Screening data: PubChem BioAssay, several laboratories
Rows were chosen to be rich in hits. Some 9.6% of all compounds tested hit in one or more screens of this group.
bCat KO growth: beta-catenin-lacking colon tumor cell growth suppression; HCT116 beta-catenin knockout viability, CellTiter-Glo, 60 h; stronger effect = lower value; viability, % at 10 µM; hit rate 1.5% among 140,000; AID 818;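 active = viability at or under a set limit, the compound median less 4 SD, cut at about 6% in these data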;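 also: 0% = Hyamine 1622 control at 20 µM and 100% = untreated cell control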
PMI act hi M6P: increases human PMI activity with near-saturating mannose 6-phosphate. P34949. coupled PMI enzyme assay, resazurin fluorescence, 20 min; stronger effect = higher value; 1 = untreated enzyme, 0 = substrate-free blank. activation factor at 20 µM. hit rate 0.34% among 190,000. AID 1216;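 active = activation factor of 2 or more at 20 µM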
Target sequence (P34949 whole entry, looked up): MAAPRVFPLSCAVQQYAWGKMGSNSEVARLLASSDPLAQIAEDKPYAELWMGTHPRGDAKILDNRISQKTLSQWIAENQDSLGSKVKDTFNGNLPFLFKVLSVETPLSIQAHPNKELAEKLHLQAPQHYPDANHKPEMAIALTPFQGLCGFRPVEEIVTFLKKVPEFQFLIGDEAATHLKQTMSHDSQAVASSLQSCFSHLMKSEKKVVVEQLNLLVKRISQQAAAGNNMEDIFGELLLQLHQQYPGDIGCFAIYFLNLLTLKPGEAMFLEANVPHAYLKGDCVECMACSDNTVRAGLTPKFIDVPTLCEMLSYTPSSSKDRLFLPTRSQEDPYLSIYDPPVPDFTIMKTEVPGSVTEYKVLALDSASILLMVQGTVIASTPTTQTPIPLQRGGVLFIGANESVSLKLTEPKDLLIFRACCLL
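Test system: Human PMI in coupled enzyme assay | Input: 15 ng/mL PMI | Medium: HEPES-buffered pH 7.4 with magnesium and detergent | Compound: One concentration, 20 µM, in 1% DMSO | Incubation: Enzyme reaction with compound 20 min at room temperature | Detection: Diaphorase-driven resazurin-to-resorufin fluorescence, excitation 544, emission 590 nm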
L major viab: reduces viability of Leishmania major promastigotes. resazurin fluorescence viability. inhibition, % at 10 µM. hit rate 9% among 200,000. AID 1063; in the data active = inhibition above about 50%;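 also: promastigotes grown with compound for 44 hours at 28 °C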
PMI act: phosphomannose isomerase (human) activation. P34949. purified human PMI, coupled resazurin fluorescence, 20 min; stronger effect = higher value; 1 = vehicle control, 0 substrate-free wells. activation factor at 20 µM. hit rate 0.005% among 190,000;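 active = activation factor of 2 or more at 20 µM, relative to plate controls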
HCT116 PTEN-null: suppresses growth of cells with PTEN deletion | viability, % at 10 µM | hit rate 1.2% among 140,000 | HCT116 PTEN-null viability, CellTiter-Glo, 60 h; stronger effect = lower value;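 active = viability at or below a set limit, 4 SD under the median of all tested compounds, cut at about 3.7% in these data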;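 also: PTEN knockout HCT116 line with beta catenin targeted HCT116 as companion control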
The depositor's hits bear a star; x = not tested or not shown.

SMILES | bCat KO growth | PMI act hi M6P | L major viab | PMI act | HCT116 PTEN-null
CCc1ccc(CNCCc2ccc(F)cc2)cc1 | 90.0 | 1.2 | 9.2 | 1.1 | 81.6
COc1ccc(C2SCC(=O)Nc3c2c(C)nn3C2CCOC(C)(C)C2)cc1 (stereo unspecified) | 100.0 | 0.9 | -0.7 | 0.9 | 88.4
CC(C)(C)n1cc(C(=O)c2ccc3ccccc3c2O)cn1 | x | 0.7 | -9.6 | 1 | x
CCCCCSc1cc(O)c(C(CNC)C(C)C)cc1OC (stereo unspecified) | 39.5 | 0.8 | 100.5* | 0.9 | 26.6
CNCC1(c2ccccc2)CCCC1 | 88.2 | 0.9 | -3.8 | 1 | 89.7
O=[N+]([O-])c1ccc(N2CCNCC2)cc1N1CCCCC1 | x | 0.9 | 75.8* | 0.9 | x
CCN(CCNc1ccc([N+](=O)[O-])c2cccnc12)S(=O)(=O)c1ccccc1 | 95.4 | 0.9 | -4.5 | 0.8 | 96.2
Cc1nn(-c2ccccc2)c2c1C(c1ccc3c(c1)OCO3)SCC(=O)N2 (stereo unspecified) | 105.7 | 1.1 | 98.6* | 1.1 | 92.3
O=[N+]([O-])c1ccc(NCCCN2CCOCC2)c2ncccc12 | x | 0.4 | 86.9* | 0.8 | x
CN(C)c1cc(N)c2c(n1)CCC2 (tested in a mixture with another compound) | 99.8 | 0.7 | -2.4 | 0.8 | 95.5
O=C(CN1C(=O)CN=C(c2ccccc2Cl)c2cc(Cl)ccc21)NCc1ccco1 | 74.1 | 0.9 | 97.4* | 0.9 | 70.5
Cc1cc(NCCN)nc2ccccc12 | 84.3 | 1 | 0.7 | 1 | 83.5
CCN(CC)c1ccc(CNCCc2ccc(F)cc2)cc1 | x | 1 | 95.8* | 1 | x
NCCNc1ccc([N+](=O)[O-])c2cccnc12 | x | 0.5 | 3.1 | 0.8 | x
CCN(CC)C(=O)c1ccc(NC(=O)COc2ccc([N+](=O)[O-])cc2Cl)cc1 | 90.1 | 1 | 50.1* | 0.8 | 98.5
O=P(C(=Nc1ccc(Cl)cc1)N1CCOCC1)(N1CCOCC1)N1CCOCC1 | 95.3 | 1 | -4.6 | 1 | 88.9
CC(C)=CCOc1c2occc2cc2ccc(=O)oc12 | 90.5 | 0.8 | 1.0 | 0.9 | 83.9
O=C(c1ccc2c3c(cccc13)CC2)C1CCCN(CC2CC2)C1 (stereo unspecified) | x | 1 | 98.9* | 1 | x
Cc1nn(Cc2ccccc2)c(C)c1C(=O)O | x | 1.1 | -3.9 | 1.1 | x
COC(=O)C[C@]1(C(=O)OC)CN(C#N)N(c2ccc(Cl)cc2)C12c1ccccc1-c1ccccc12 | 0.4* | 0.9 | 100.4* | 1 | 1.2*
Oc1ccc(/C=N/NP(=S)(c2ccccc2)c2ccccc2)cc1 | 85.6 | 0.9 | 89.6* | 0.9 | 93.0
OC1(c2cccnc2)CC2CCC(C1)N2Cc1nnnn1Cc1ccccc1 (stereo unspecified) | 86.8 | 1.1 | 1.3 | 1 | 84.7
Nc1ccccc1C(=O)OCCOc1ccccc1 | 89.2 | 0.9 | -2.8 | 0.9 | 86.6
O=C(CN1C2CCC1CC(O)(c1cccnc1)C2)Nc1ccc2c(c1)OCO2 (stereo unspecified) | 83.1 | 1 | 89.9* | 1 | 96.3
O=c1[nH]c(N2CCN(Cc3ccc4c(c3)OCO4)CC2)nc2c1CCC2 | 98.1 | 1 | -3.5 | 1 | 91.5
SMILES | bCat KO growth | PMI act hi M6P | L major viab | PMI act | HCT116 PTEN-null
CN(C(=O)CNC(=O)OCc1ccccc1)c1ccc(Br)cc1C(=O)c1ccccc1Cl | 12.9 | 0.9 | 37.5 | 0.9 | 15.3
O=c1[nH]c(=O)n(C2CCCCCC2)c(O)c1C=NCCCN1CCOCC1 | 98.4 | 1 | 88.5* | 1 | 98.8
CCn1c(C)c(C(=O)O)c2cc(OC)ccc21 | 95.4 | 1 | -3.9 | 1 | 96.6
CCN(CC)C(=O)c1ccc(NC(=O)CCCSc2ccccc2)cc1 | x | 0.9 | -9.8 | 0.9 | x
COc1cc(/C=N/NP(=S)(c2ccccc2)c2ccccc2)ccc1O | 90.7 | 1 | 80.7* | 1 | 98.3
Cc1sc2ncn(CC(=O)NCCCC(=O)N3CCC4(CC3)OCCO4)c(=O)c2c1C | 93.2 | 1 | -8.0 | 1 | 103.0
CCN1CCN(C(=O)Cc2c(C)n(C(=O)c3ccc(Cl)cc3)c3ccc(OC)cc23)CC1 | x | 1 | 98.3* | 1.1 | x
CC12CCC3C(CC=C4CC(O)CCC43C)C1C/C(=C\c1cccc(F)c1)C2=O (stereo unspecified) | 32.6 | 1 | -4.8 | 0.9 | 26.1
CCN(CCNc1ccc([N+](=O)[O-])c2cccnc12)S(=O)(=O)c1ccc(Cl)cc1 | 63.0 | 0.6 | 88.6* | 0.9 | 60.0
